Measurements published in ChEMBL document CHEMBL1156178, “Discovery of novel 6,6-heterocycles as transient receptor potential vanilloid (TRPV1) antagonists” (J Med Chem, 2010).
Values after ≈ are worked out from the molar mass of the structure shown. Active and inactive are the calls of the source. The calls are words filed in the database; no cut-off is given here.

Legend:
[1] = molecular target: Transient receptor potential cation channel subfamily V member 1 (Homo sapiens, UniProt Q8NER1); experiment: Antagonist activity at human recombinant TRPV1 expressed in HEK293 cells assessed as inhibition of capsaicin-induced calcium mobilization by FLIPR assay
[2] = Solubility in 0.1 N HCL after 4 hrs by HPLC/MS analysis; format: physicochemical
[3] = molecular target: Protein kinase C alpha type (Homo sapiens) (UniProt P17252); experiment: Inhibition of PKCalpha at 10 uM
[4] = Cmax in rat at 10 mg/kg, po; format: ADME, organism-based; design: dose 10 mg/kg, route oral; conditions: in vivo
Rattus norvegicus [5] = experiment: Analgesic activity in po dosed rat assessed as reversal of carrageenan-induced thermal hyperalgesia administered 2 hrs after carrageenan challenge; format: functional, organism-based
Rattus norvegicus [6] = experiment: Analgesic activity in rat assessed as complete reversal of carrageenan-induced thermal hyperalgesia at 3 mg/kg, po administered 2 hrs after carrageenan challenge; format: functional, organism-based; design: dose 3 mg/kg
[7] = Fraction unbound in rat plasma; format: ADME, cell-free
[8] = Plasma concentration in carrageenan treated rat at 1 mg/kg, po administered 2 hrs after carrageenan challenge measured after 1 hr; format: ADME, organism-based; design: dose 1 mg/kg, route oral
[9] = Equilibrium solubility in at pH 7.4; format: physicochemical; conditions: buffer
[10] = Clearance in rat at 1 mg/kg, iv and 1 mg/kg, po; format: ADME, organism-based; conditions: in vivo
[11] = molecular target: Mitogen-activated protein kinase 14 (Homo sapiens) (UniProt Q16539); experiment: Inhibition of p38alpha at 10 uM
[12] = Cmax in rat at 1 mg/kg, po; format: ADME, organism-based; design: dose 1 mg/kg, route oral; conditions: in vivo
[13] = Plasma concentration in carrageenan treated rat at 3 mg/kg, po administered 2 hrs after carrageenan challenge measured after 1 hr; format: ADME, organism-based; design: dose 3 mg/kg, route oral
[14] = molecular target: Transient receptor potential cation channel subfamily V member 1 (Rattus norvegicus, UniProt O35433); experiment: Inhibition of rat TRPV1 at pH 5 to 5.5
[15] = Plasma concentration in complete Freund's adjuvant treated Sprague-Dawley rat at 1 mg/kg, po administered 24 hrs after CFA challenge after 2 hrs post dose; format: ADME, organism-based; design: dose 1 mg/kg, route oral
[16] = Tmax in rat at 1 mg/kg, po; format: ADME, organism-based; design: dose 1 mg/kg, route oral; conditions: in vivo
[17] = Plasma concentration in complete Freund's adjuvant treated Sprague-Dawley rat at 1 mg/kg, po qd for 2 days administered 24 hrs after CFA challenge after 2 hrs last post dose; format: ADME, organism-based; design: dose 1 mg/kg, route oral
[18] = AUC (0 to 24 hrs) in rat at 100 mg/kg, po; format: ADME, organism-based; design: time < 24 hr, dose 100 mg/kg, route oral; conditions: plasma
[19] = AUC (0 to 24 hrs) in rat at 10 mg/kg, po; format: ADME, organism-based; design: time < 24 hr, dose 10 mg/kg, route oral; conditions: plasma
[20] = Plasma concentration in complete Freund's adjuvant treated Sprague-Dawley rat at 10 mg/kg, po qd for 3 days administered 24 hrs after CFA challenge after 2 hrs last post dose; format: ADME, organism-based; design: dose 10 mg/kg, route oral
[21] = Tmax in rat at 1 mg/kg, iv and 1 mg/kg, po; format: ADME, organism-based; conditions: in vivo
[22] = Plasma concentration in complete Freund's adjuvant treated Sprague-Dawley rat at 3 mg/kg, po qd for 2 days administered 24 hrs after CFA challenge after 2 hrs last post dose; format: ADME, organism-based; design: dose 3 mg/kg, route oral
Homo sapiens [23] = species on record: Homo sapiens; experiment: Fraction unbound in human plasma
Rattus norvegicus [24] = experiment: Induction of hyperthermia in Sprague-Dawley rat at 3 mg/kg, po qd for 4 days; format: organism-based; design: dose 3 mg/kg, route oral; conditions: in vivo, 96 h
[25] = molecular target: Mitogen-activated protein kinase 3 (Homo sapiens, UniProt P27361); experiment: Inhibition of human ERK1
[26] = Tmax in rat at 10 mg/kg, po; format: ADME, organism-based; design: dose 10 mg/kg, route oral; conditions: in vivo
[27] = Metabolic stability in rat liver microsomes assessed as compound remaining at 1 uM after 10 mins by LCMS analysis; format: ADME, Microsome; conditions: read-out: Activity
Method in brief: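 Compound (1 μM) incubated at 37 °C with 0.5 mg/mL male pooled rat liver microsomes; NADPH added to start the reaction. Aliquots were taken at 0 and 10 min and quenched into ice-cold acetonitrile with internal standard, then centrifuged. Parent was monitored as the M+1 ion by ESI-LCMS in selected-ion mode. Percent remaining was taken as the 10 min/0 min signal ratio, corrected by internal-standard recovery.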

[28] = Plasma concentration in complete Freund's adjuvant treated Sprague-Dawley rat at 3 mg/kg, po qd for 3 days administered 24 hrs after CFA challenge after 2 hrs last post dose; format: ADME, organism-based; design: dose 3 mg/kg, route oral
[29] = Plasma concentration in complete Freund's adjuvant treated Sprague-Dawley rat at 1 mg/kg, po qd for 3 days administered 24 hrs after CFA challenge after 2 hrs last post dose; format: ADME, organism-based; design: dose 1 mg/kg, route oral
Rattus norvegicus [30] = experiment: Induction of hyperthermia in Sprague-Dawley rat at 3 mg/kg, po after 10 hrs; format: organism-based; design: dose 3 mg/kg, route oral; conditions: in vivo
Rattus norvegicus [31] = experiment: Induction of hyperthermia in Sprague-Dawley rat at 3 mg/kg, po after 1 hr; format: organism-based; design: dose 3 mg/kg, route oral; conditions: in vivo
[32] = Plasma concentration in complete Freund's adjuvant treated Sprague-Dawley rat at 10 mg/kg, po administered 24 hrs after CFA challenge after 2 hrs post dose; format: ADME, organism-based; design: dose 10 mg/kg, route oral
Rattus norvegicus [33] = experiment: Analgesic activity against CFA-induced inflammatory pain in Sprague-Dawley rat assessed as reversal of decrease in weight bearing at 10 mg/kg, po qd for 3 days administered 24 hrs after CFA challenge; format: functional, organism-based; design: dose 10 mg/kg
[34] = Cmax in rat at 100 mg/kg, po; format: ADME, organism-based; design: dose 100 mg/kg, route oral; conditions: in vivo
[35] = Volume of distribution in rat at 1 mg/kg, iv and 1 mg/kg, po; format: ADME, organism-based; conditions: in vivo
[36] = molecular target: Epidermal growth factor receptor (Homo sapiens) (UniProt P00533); experiment: Inhibition of EGFR at 10 uM
[37] = Protein binding in rat plasma; format: ADME, cell-free; conditions: read-out: PPB (converted)
[38] = Half life in rat at 1 mg/kg, iv and 1 mg/kg, po; format: ADME, organism-based; conditions: in vivo
[39] = Plasma concentration in carrageenan treated rat at 0.3 mg/kg, po administered 2 hrs after carrageenan challenge measured after 1 hr; format: ADME, organism-based; design: dose 0.3 mg/kg, route oral
[40] = molecular target: Voltage-gated L-type calcium channel (Rattus norvegicus, UniProt P22002+Q02485+P27732); experiment: Inhibition of rat L-type calcium channel
hERG (KCNH2) = hERG (KCNH2) (Homo sapiens, UniProt Q12809); experiment: Inhibition of human ERG expressed in COS7 cells at 10 uM by electrophysiology assay; format: cell-based, COS-7; conditions: COS7 cells expressing human ERG
[41] = molecular target: Insulin receptor (Homo sapiens) (UniProt P06213); experiment: Inhibition of insulin receptor at 10 uM
Rattus norvegicus [42] = experiment: Liver blood flow in rat at 1 mg/kg, iv and 1 mg/kg, po; format: ADME, organism-based; conditions: in vivo
[43] = Plasma concentration in complete Freund's adjuvant treated Sprague-Dawley rat at 3 mg/kg, po administered 24 hrs after CFA challenge after 2 hrs post dose; format: ADME, organism-based; design: dose 3 mg/kg, route oral
MDR1 = experiment: Apparent permeability across pig LLC-PK1 cells expressing MDR1; format: ADME, cell-based, Sus scrofa
LLC-PK1 = experiment: Efflux ratio of permeability from […] in MDR1 transfected pig LLC-PK1 cells; format: ADME, cell-based, Sus scrofa
[44] = AUC (0 to 24 hrs) in rat at 1 mg/kg, po; format: ADME, organism-based; design: time < 24 hr, dose 1 mg/kg, route oral; conditions: plasma
Homo sapiens [45] = species on record: Homo sapiens; experiment: Protein binding in human plasma; conditions: read-out: PPB (converted)
[46] = Oral bioavailability in rat at 1 mg/kg; format: ADME, organism-based; conditions: in vivo
[47] = Tmax in rat at 100 mg/kg, po; format: ADME, organism-based; design: dose 100 mg/kg, route oral; conditions: in vivo
[48] = Plasma concentration in complete Freund's adjuvant treated Sprague-Dawley rat at 10 mg/kg, po qd for 2 days administered 24 hrs after CFA challenge after 2 hrs last post dose; format: ADME, organism-based; design: dose 10 mg/kg, route oral
[49] = Ratio of drug level in brain to plasma in rat at 3 mg/kg, po after 1 hr; format: ADME, organism-based; design: dose 3 mg/kg, route oral
[50] = Inhibition of PKA at 10 uM
Rattus norvegicus [51] = species on record: Rattus norvegicus; experiment: Analgesic activity against carrageenan-induced thermal hyperalgesia in rat; format: functional; conditions: read-out: MED

Sequence of Transient receptor potential cation channel subfamily V member 1 (Homo sapiens, UniProt Q8NER1) (Q8NER1 whole entry): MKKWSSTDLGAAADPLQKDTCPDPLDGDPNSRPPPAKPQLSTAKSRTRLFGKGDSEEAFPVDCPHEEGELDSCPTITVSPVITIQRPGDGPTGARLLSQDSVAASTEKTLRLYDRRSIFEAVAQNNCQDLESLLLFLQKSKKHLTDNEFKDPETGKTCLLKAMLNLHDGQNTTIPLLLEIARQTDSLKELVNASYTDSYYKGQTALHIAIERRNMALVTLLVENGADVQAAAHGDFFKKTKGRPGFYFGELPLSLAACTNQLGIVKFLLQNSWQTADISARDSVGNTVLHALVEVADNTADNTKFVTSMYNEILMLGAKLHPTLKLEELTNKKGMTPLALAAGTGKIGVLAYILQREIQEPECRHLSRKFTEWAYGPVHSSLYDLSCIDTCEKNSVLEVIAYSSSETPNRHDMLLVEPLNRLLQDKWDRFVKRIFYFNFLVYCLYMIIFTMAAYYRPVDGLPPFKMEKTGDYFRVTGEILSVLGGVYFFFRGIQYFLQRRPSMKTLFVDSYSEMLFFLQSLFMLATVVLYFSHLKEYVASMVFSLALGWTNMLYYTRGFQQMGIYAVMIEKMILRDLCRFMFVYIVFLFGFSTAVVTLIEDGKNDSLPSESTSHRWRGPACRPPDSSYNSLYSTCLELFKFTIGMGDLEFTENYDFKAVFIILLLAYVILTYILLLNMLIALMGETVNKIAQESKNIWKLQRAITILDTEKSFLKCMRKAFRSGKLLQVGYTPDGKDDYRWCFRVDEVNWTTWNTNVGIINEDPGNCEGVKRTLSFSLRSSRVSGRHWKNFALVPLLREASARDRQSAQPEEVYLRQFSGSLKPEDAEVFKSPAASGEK
Sequence of Insulin receptor (Homo sapiens) (P06213 28-758 limits assumed): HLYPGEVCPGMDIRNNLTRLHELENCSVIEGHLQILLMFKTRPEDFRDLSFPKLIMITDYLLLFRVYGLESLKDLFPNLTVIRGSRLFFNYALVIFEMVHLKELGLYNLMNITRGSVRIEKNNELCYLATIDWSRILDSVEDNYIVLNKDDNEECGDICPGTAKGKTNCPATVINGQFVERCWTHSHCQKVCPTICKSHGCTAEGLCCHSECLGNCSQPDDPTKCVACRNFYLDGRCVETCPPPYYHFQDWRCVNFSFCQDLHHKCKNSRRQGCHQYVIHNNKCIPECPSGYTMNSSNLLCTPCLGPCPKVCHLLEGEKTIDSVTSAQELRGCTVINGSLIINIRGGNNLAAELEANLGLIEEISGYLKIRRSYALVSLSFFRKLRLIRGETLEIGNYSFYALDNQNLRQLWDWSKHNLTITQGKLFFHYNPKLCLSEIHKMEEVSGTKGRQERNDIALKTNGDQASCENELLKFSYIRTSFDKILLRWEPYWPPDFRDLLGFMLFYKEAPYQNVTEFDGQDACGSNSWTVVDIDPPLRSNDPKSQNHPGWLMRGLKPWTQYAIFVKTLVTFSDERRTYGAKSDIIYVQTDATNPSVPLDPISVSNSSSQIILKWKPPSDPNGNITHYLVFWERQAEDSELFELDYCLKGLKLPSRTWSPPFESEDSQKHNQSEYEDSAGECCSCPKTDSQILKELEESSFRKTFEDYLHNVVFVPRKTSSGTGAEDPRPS
Sequence of Insulin receptor (Homo sapiens) (P06213 763-1382 limits assumed): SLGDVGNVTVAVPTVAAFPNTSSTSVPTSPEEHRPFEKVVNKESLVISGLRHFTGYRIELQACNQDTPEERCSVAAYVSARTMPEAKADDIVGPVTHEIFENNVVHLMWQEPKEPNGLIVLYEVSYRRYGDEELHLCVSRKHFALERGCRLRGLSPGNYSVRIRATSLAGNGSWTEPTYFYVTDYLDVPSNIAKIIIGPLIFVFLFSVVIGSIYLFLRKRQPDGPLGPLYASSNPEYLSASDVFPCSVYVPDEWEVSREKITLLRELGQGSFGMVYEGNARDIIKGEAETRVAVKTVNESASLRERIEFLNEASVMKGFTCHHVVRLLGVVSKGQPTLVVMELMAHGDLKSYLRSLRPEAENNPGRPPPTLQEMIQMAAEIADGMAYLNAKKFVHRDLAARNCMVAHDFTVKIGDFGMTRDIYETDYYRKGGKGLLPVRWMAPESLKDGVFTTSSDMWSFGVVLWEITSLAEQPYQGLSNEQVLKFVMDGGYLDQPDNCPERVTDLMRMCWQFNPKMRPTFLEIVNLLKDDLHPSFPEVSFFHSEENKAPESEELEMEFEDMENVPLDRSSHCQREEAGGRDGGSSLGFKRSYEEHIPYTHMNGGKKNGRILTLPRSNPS
Sequence of Mitogen-activated protein kinase 3 (P27361 whole entry): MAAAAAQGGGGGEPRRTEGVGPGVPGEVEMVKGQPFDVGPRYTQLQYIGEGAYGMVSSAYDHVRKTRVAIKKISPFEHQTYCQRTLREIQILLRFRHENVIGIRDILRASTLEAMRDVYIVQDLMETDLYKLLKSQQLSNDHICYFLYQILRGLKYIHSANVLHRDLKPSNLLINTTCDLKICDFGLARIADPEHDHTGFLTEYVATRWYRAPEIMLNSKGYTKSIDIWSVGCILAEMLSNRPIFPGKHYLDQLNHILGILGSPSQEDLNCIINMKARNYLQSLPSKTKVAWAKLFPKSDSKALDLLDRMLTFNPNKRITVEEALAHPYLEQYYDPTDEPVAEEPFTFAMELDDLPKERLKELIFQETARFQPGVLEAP
Sequence of Epidermal growth factor receptor (Homo sapiens) (P00533 whole entry): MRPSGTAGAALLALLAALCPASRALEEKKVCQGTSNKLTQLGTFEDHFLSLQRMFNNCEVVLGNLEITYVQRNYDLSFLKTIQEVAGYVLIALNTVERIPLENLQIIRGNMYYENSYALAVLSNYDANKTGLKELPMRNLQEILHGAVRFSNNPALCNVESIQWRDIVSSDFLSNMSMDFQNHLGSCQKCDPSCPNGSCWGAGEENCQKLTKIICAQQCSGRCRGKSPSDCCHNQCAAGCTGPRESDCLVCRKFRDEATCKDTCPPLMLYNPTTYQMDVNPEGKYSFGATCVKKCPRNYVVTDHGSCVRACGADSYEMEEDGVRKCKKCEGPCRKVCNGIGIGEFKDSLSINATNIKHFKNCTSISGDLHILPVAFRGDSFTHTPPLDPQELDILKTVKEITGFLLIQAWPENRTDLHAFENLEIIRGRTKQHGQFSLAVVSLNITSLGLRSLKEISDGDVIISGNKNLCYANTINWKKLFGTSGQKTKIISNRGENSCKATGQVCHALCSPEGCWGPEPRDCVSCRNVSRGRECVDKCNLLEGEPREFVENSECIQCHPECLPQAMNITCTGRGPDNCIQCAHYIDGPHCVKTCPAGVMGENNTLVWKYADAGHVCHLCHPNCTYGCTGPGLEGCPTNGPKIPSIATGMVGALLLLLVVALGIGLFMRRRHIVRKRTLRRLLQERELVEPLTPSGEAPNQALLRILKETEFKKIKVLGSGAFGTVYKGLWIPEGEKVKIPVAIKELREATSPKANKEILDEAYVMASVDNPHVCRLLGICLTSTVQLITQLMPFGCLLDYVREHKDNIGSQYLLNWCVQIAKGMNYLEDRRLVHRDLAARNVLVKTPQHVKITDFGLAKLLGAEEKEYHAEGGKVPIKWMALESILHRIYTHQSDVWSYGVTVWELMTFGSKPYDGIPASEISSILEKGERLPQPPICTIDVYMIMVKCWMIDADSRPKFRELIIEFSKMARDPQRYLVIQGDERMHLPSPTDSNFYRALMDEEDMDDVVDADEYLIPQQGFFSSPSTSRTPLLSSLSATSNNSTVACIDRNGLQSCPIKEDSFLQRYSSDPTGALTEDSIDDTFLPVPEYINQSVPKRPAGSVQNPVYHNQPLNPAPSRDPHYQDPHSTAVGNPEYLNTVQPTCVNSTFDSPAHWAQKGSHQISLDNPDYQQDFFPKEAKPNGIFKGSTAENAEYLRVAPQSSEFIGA
Sequence of Mitogen-activated protein kinase 14 (Homo sapiens) (Q16539 whole entry): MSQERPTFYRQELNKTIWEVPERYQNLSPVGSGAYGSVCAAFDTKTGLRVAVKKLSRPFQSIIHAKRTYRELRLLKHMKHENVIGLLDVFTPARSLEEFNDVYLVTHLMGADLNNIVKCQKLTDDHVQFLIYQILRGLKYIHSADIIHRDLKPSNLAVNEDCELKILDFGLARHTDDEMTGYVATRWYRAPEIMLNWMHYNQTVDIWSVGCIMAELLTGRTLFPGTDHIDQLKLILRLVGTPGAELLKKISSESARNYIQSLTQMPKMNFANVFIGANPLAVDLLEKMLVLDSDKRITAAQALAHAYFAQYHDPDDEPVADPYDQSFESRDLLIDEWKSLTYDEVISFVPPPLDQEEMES

Compound: FC(F)(F)c1ccc(Nc2cncc3nc(-c4ncccc4C(F)(F)F)ccc23)nc1
- IC50 [1]: 460 nM
- solubility at 4 h [2]: 20 µg/mL (≈ 45.9 µM)

Compound: FC(F)(F)c1ccc(Nc2ccnc3nc(-c4ncccc4C(F)(F)F)ccc23)nc1
- inhibition [3]: inactive
- Cmax [4]: 2870 nM
- Activity (Rattus norvegicus [5]): Dose-dependent effect
- Activity (Rattus norvegicus [6]): Active
- fraction unbound [7]: 0.107
- concentration at 1 h [8]: 300 nM
- solubility thermodynamic [9]: 2 µg/mL (≈ 4.59 µM)
- clearance [10]: 34 mL/min/kg
- inhibition [11]: inactive
- Cmax [12]: 240 nM
- concentration at 1 h [13]: 1400 nM
- IC50 [14]: 3.25 nM
- concentration at 2 h [15]: 100 nM
- Tmax [16]: 1.1 h
- concentration at 2 h [17]: 390 nM
- AUC(0-t) at 24 h [18]: 204 µM·h
- AUC(0-t) at 24 h [19]: 22.6 µM·h
- concentration at 2 h [20]: 3260 nM
- Tmax [21]: 1.1 h
- concentration at 2 h [22]: 1330 nM
- fraction unbound (Homo sapiens [23]): 0.065
- Activity (Rattus norvegicus [24]): Non-toxic
- IC50 [1]: 2.2 nM
- IC50 [25]: 980 nM
- Tmax [26]: 3.33 h
- remaining at 10 min, 1 µM [27]: 100%
- concentration at 2 h [28]: 930 nM
- concentration at 2 h [29]: 380 nM
- Activity (Rattus norvegicus [30]): Non-toxic
- Activity (Rattus norvegicus [31]): Non-toxic
- concentration at 2 h [32]: 2300 nM
- Activity (Rattus norvegicus [33]): Active
- Cmax [34]: 12900 nM
- Vd [35]: 3.9 L/kg
- inhibition [36]: inactive
- fraction unbound [37]: 0.107
- half-life [38]: 1.4 h
- concentration at 1 h [39]: 60 nM
- IC50 [40]: 3000 nM
- solubility at 4 h [2]: 40 µg/mL (≈ 91.9 µM)
- inhibition at 10 µM (hERG (KCNH2)): 47%
- inhibition [41]: inactive
- LBF (Rattus norvegicus [42]): 45%
- concentration at 2 h [43]: 230 nM
- Papp (MDR1): 29.8 ×10⁻⁶ cm/s
- Ratio (LLC-PK1): 1.7
- AUC(0-t) at 24 h [44]: 0.6 µM·h
- fraction unbound (Homo sapiens [45]): 0.065
- bioavailability [46]: 52%
- Tmax [47]: 6 h
- concentration at 2 h [48]: 5230 nM
- Kp at 1 h [49]: 0.3
- inhibition [50]: inactive

Compound: FC(F)(F)c1ccc(Nc2ncnc3nc(-c4ncccc4C(F)(F)F)cnc23)cc1
- IC50 [1]: 0.21 nM
- solubility at 4 h [2]: 1 µg/mL (≈ 2.29 µM)

Compound: COCc1nc(Nc2ccc(C(F)(F)F)cc2)c2ccc(-c3ncccc3C(F)(F)F)cc2n1
- minimal effective dose (Rattus norvegicus [51]): 0.3 mg/kg

Compound: FC(F)(F)c1ccc(Nc2ccnc3nc(-c4ncccc4C(F)(F)F)ccc23)cc1
- IC50 [1]: 6.1 nM
- solubility at 4 h [2]: 24 µg/mL (≈ 55.3 µM)
